Reference: the M2OR odorant receptor database

Legend:
Conditions in all cases: stereoisomer not certain
OR52I1 (Homo sapiens) = biological target: T1, OR52I1 (Homo sapiens) (UniProt Q8NGK6)
T1 sequence (whole entry): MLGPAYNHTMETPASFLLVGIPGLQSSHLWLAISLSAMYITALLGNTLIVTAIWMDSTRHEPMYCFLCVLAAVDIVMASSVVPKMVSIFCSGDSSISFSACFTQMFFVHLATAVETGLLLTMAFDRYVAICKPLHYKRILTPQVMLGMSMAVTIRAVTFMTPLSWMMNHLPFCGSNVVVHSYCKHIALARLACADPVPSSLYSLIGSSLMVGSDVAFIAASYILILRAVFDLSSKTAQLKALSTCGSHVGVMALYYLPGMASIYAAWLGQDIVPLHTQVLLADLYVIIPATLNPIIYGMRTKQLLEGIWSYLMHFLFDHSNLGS
Procedure, shortened: (§1)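 Assay methods differ from source to source, frequently being transient luciferase assays in mammalian cell lines. For each receptor–molecule pair, the label responsive (active) applies when the original authors judged the measured signal statistically different from baseline, and non-responsive (inactive) applies otherwise.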

OR52I2 (Homo sapiens) = biological target: T2, OR52I2 (Homo sapiens) (UniProt Q8NH67)
T2 sequence (whole entry): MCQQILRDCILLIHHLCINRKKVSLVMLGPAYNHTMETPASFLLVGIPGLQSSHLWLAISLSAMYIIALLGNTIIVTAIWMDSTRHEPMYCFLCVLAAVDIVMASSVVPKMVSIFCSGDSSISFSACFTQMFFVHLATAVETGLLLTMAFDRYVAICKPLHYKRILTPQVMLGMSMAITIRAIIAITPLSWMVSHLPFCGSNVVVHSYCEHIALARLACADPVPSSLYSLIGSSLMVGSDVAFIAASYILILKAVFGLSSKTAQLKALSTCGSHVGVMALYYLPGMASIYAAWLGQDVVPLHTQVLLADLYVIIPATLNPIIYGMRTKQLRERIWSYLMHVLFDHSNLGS
Procedure, shortened: as §1

OR52J3 (Homo sapiens) = OR52J3 (Homo sapiens) (UniProt Q8NH60)
Chain of OR52J3 (Homo sapiens) (Q8NH60 whole entry): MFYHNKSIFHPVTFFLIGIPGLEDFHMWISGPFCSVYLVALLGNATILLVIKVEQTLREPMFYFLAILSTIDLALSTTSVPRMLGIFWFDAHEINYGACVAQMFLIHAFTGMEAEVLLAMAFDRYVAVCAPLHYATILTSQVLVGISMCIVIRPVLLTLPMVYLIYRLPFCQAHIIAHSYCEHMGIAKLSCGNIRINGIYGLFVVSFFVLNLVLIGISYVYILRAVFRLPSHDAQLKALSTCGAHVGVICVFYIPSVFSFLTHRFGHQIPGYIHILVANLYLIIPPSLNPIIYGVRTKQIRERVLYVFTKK
Procedure, shortened: as §1

OR52K1 (Homo sapiens) = biological target: T3, OR52K1 (Homo sapiens) (UniProt Q8NGK4)
T3 sequence (whole entry): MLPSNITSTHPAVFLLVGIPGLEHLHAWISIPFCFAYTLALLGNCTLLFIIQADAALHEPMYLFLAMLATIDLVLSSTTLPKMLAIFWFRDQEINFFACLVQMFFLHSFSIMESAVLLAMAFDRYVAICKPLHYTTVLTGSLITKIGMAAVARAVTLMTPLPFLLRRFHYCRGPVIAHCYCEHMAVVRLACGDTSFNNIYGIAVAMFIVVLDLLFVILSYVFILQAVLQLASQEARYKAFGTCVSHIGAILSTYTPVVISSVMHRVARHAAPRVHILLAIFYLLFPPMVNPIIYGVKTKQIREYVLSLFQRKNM
Procedure, shortened: as §1

OR52K2 (Homo sapiens) = biological target: T4, OR52K2 (Homo sapiens) (UniProt Q8NGK3)
T4 sequence (whole entry): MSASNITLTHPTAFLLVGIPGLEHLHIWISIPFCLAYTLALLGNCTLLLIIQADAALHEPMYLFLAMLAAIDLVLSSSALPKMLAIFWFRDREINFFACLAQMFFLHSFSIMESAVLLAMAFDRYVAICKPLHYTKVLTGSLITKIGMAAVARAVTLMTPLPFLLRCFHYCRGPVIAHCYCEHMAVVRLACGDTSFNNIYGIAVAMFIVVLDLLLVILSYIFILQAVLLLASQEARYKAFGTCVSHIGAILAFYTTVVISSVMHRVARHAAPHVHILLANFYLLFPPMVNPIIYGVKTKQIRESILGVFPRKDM
Procedure, shortened: as §1

OR52L1 (Homo sapiens) = biological target: T5, OR52L1 (Homo sapiens) (UniProt Q8NGH7)
T5 sequence (whole entry): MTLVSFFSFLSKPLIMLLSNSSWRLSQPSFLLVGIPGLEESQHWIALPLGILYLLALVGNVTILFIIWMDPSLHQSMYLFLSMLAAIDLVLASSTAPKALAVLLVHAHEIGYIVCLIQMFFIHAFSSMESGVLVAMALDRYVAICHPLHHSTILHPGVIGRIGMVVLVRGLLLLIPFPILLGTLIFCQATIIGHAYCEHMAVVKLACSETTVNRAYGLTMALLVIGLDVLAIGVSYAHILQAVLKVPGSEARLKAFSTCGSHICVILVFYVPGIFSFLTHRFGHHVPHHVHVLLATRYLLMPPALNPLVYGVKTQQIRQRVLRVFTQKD
Procedure, shortened: as §1

OR52M1 (Homo sapiens) = biological target: T6, OR52M1 (Homo sapiens) (UniProt Q8NGK5)
T6 sequence (whole entry): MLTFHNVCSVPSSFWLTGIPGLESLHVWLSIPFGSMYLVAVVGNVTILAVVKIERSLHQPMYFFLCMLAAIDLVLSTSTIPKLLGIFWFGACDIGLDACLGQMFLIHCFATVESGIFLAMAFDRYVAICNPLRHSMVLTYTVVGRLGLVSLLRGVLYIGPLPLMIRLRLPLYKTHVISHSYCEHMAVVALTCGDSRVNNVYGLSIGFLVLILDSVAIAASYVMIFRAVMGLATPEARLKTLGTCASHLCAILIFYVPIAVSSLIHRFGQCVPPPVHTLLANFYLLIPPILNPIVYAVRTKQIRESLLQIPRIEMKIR
Procedure, shortened: as §1

OR52N1 (Homo sapiens) = biological target: T7, OR52N1 (Homo sapiens) (UniProt Q8NH53)
T7 sequence (whole entry): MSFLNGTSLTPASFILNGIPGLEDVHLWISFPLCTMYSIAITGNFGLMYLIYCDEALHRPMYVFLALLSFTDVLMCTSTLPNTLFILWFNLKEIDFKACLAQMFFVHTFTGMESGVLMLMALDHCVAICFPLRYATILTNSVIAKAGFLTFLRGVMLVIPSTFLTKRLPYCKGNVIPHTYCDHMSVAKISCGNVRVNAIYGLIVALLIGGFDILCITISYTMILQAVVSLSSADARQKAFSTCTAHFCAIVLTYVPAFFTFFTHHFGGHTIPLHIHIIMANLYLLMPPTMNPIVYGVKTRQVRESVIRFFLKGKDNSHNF
Procedure, shortened: as §1

OR52N2 (Homo sapiens) = biological target: T8, OR52N2 (Homo sapiens) (UniProt Q8NGI0)
T8 sequence (whole entry): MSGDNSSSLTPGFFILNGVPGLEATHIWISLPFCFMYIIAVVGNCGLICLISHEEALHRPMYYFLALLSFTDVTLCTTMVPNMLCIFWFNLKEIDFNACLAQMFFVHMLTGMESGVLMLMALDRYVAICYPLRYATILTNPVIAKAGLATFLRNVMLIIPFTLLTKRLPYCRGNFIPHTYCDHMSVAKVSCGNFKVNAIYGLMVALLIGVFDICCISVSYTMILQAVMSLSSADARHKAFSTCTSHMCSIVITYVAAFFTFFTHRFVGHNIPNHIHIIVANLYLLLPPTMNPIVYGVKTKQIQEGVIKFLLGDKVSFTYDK
Procedure, shortened: as §1

OR52N4 (Homo sapiens) = biological target: T9, OR52N4 (Homo sapiens) (UniProt Q8NGI2)
T9 sequence (whole entry): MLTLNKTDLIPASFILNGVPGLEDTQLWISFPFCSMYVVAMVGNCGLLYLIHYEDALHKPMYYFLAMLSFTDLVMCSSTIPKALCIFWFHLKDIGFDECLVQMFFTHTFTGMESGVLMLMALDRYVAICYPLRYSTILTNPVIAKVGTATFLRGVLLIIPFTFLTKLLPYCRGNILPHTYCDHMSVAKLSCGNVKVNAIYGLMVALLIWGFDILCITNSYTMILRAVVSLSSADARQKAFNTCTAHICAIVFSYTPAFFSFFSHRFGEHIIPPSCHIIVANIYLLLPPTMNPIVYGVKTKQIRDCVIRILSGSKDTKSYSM
Procedure, shortened: as §1

OR52N5 (Homo sapiens) = biological target: T10, OR52N5 (Homo sapiens) (UniProt Q8NH56)
T10 sequence (whole entry): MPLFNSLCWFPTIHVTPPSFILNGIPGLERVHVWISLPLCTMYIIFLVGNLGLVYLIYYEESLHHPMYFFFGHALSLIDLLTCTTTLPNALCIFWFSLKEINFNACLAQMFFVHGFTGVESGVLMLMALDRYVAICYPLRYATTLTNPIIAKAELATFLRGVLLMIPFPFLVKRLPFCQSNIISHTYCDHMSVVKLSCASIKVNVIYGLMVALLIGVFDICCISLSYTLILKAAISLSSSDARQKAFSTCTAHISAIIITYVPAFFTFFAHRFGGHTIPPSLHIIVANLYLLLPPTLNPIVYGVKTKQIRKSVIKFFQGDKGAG
Procedure, shortened: as §1

OR52R1 (Homo sapiens) = biological target: T11, OR52R1 (Homo sapiens) (UniProt Q8NGF1)
T11 sequence (whole entry): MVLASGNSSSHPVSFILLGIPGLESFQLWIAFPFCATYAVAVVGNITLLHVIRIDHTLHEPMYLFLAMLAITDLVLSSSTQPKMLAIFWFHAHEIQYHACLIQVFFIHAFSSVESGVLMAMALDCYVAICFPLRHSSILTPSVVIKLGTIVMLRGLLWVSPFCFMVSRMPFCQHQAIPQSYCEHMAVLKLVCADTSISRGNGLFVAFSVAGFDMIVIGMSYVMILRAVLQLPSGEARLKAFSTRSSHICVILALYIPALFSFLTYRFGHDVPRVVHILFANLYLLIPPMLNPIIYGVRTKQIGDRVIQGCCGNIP
Procedure, shortened: as §1

OR52W1 (Homo sapiens) = biological target: T12, OR52W1 (Homo sapiens) (UniProt Q6IF63)
T12 sequence (whole entry): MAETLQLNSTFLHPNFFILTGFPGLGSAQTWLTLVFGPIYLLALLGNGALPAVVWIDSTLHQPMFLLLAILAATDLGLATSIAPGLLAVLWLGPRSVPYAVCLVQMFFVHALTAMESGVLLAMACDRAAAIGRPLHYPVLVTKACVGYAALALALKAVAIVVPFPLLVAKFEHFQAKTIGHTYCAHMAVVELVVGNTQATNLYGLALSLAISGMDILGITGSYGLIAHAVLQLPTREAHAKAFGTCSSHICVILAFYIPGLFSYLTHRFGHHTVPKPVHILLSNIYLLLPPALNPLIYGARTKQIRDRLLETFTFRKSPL
Procedure, shortened: as §1

OR56A1 (Homo sapiens) = biological target: T13, OR56A1 (Homo sapiens) (UniProt Q8NGH5)
T13 sequence (whole entry): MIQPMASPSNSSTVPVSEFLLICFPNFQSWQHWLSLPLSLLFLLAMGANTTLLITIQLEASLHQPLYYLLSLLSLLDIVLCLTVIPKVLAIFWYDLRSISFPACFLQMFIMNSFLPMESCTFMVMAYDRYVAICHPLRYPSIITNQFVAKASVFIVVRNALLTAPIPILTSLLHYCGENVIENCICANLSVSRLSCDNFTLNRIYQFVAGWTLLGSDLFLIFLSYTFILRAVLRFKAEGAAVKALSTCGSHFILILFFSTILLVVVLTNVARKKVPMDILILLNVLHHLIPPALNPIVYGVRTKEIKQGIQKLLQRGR
Procedure, shortened: as §1

OR56A3 (Homo sapiens) = biological target: T14, OR56A3 (Homo sapiens) (UniProt Q8NH54)
T14 sequence (whole entry): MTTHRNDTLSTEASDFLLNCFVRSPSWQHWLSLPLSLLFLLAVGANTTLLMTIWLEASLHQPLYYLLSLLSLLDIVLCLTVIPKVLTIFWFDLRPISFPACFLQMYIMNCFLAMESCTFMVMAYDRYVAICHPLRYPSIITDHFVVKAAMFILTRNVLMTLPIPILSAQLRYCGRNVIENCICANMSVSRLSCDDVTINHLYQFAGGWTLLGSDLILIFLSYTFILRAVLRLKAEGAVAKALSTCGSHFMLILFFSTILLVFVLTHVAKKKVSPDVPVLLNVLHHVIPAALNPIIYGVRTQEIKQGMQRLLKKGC
Procedure, shortened: as §1

OR56A5 (Homo sapiens) = biological target: T15, OR56A5 (Homo sapiens) (UniProt P0C7T3)
T15 sequence (whole entry): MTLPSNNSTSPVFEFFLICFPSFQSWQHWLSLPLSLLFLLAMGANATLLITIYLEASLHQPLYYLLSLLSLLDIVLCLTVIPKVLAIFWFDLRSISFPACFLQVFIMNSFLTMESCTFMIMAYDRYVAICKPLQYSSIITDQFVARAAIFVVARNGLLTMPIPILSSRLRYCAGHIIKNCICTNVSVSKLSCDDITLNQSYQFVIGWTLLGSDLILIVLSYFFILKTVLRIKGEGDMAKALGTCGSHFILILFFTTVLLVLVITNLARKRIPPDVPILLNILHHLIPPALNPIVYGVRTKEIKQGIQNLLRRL
Procedure, shortened: as §1

OR56B1 (Homo sapiens) = biological target: T16, OR56B1 (Homo sapiens) (UniProt Q8NGI3)
T16 sequence (whole entry): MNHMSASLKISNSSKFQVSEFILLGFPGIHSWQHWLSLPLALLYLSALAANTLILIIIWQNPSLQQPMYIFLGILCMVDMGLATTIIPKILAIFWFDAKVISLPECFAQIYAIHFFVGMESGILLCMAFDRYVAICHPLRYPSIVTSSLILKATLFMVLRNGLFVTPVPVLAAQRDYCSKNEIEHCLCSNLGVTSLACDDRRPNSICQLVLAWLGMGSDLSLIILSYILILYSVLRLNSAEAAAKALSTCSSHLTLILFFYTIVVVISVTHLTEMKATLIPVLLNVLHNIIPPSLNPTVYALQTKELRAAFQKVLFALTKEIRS
Procedure, shortened: as §1

Measured: odorant receptor agonist call

CCCC(S)CCOC(C)=O (configuration not stated)
inactive: OR52I1 (Homo sapiens) | OR52I2 (Homo sapiens) | OR52J3 (Homo sapiens) | OR52K1 (Homo sapiens) | OR52K2 (Homo sapiens) | OR52L1 (Homo sapiens) | OR52M1 (Homo sapiens) | OR52N1 (Homo sapiens) | OR52N2 (Homo sapiens) | OR52N4 (Homo sapiens) | OR52N5 (Homo sapiens) | OR52R1 (Homo sapiens) | OR52W1 (Homo sapiens) | OR56A1 (Homo sapiens) | OR56A3 (Homo sapiens) | OR56A5 (Homo sapiens) | OR56B1 (Homo sapiens)
